Assay results: the array DNA melting data of Ke et al. (doi:10.1101/2024.01.08.574731)

Experiments:
[1] = folding enthalpy; higher = less favourable; fluorescence melt of hairpins on a sequencing array, two-state fit; conditions: sodium 0.088 M
Outline: (§1)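 Melting temperature and folding enthalpy were obtained by bootstrapped two-state fitting. Fits used Cy3 fluorescence of library hairpins with annealed Cy3 and quencher oligos on a sequenced MiSeq flow cell, imaged in 50 mM Na-HEPES pH 8.0, 25 mM NaCl in 2.5 °C steps up to 60 °C and normalised to pre-quench Cy3 and control constructs. Four replicates were combined by inverse-variance weighting, and fitted temperatures were raised by 9.35 °C to match UV melts.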

[2] = melting temperature; fluorescence melt of hairpins on a sequencing array, two-state fit, raised by 9.35 °C to match UV melts; conditions: sodium 0.088 M
Outline: as §1

Row | Sequence | folding enthalpy [1] | Tm [2]
1 | GCGTTGCGAAAGCTGCGC (((..((....))..))) | -36.3 kcal/mol | 65.1 °C
2 | GAGAAGGCGAAAGCCCTC (((..(((....)))))) | -10.5 kcal/mol | 37.2 °C
3 | GCCTGTACGAAAGTAGGC (((..(((....)))))) | -29.1 kcal/mol | 48.9 °C
4 | GAACCGGGAAACTGGTTC (((((.(....).))))) | -41.7 kcal/mol | 51.4 °C
5 | GCATCCGAAAGGATTGC ((((((....))).))) | -16.6 kcal/mol | 53.8 °C
6 | GCCAGCGGAAACGCTGAC (.(((((....))))).) | -13.7 kcal/mol | 51.5 °C
7 | GGATGAGGAAACTCATTC (.(((((....))))).) | -23.7 kcal/mol | 41.6 °C
8 | GCGTAGCCACGC ((((....)))) | -9.67 kcal/mol | 58.3 °C
9 | GTCACTGGAAACAATGAC ((((.((....)).)))) | -21.6 kcal/mol | 35 °C
10 | GGTTACTCGAAAGAGACC (((..(((....)))))) | -11.8 kcal/mol | 25 °C
11 | GATCGTCCATACGATC ((((((....)))))) | -41.8 kcal/mol | 54.8 °C
12 | GTGAAGGGAAACCTTCGC (.(((((....))))).) | -25.8 kcal/mol | 50.2 °C
13 | GACTTCACGAAAGTGGTC (((..(((....)))))) | -12.1 kcal/mol | 31.4 °C
14 | GTCGAAGGAAACTCCGAC ((((.((....)).)))) | -27.6 kcal/mol | 42.1 °C
15 | GGGTTCGAAAGAACTCCC ((((((....)))..))) | -13.5 kcal/mol | 46.5 °C
16 | GTTGGTGGAAACGCTAAC (((.(.(....).).))) | -14 kcal/mol | 30.7 °C
17 | GGAGCCGAAAGGCACTCC ((((((....)))..))) | -11.1 kcal/mol | 39.9 °C
18 | GATGTAGGAAACTACACC (.(((((....))))).) | -17.8 kcal/mol | 31.8 °C
19 | GCAAGGCGAAAGCAGTGC (((..((....))..))) | -16.8 kcal/mol | 50.9 °C
20 | GCGTTCGAAAGAATGCGC ((((((....)))..))) | -28.8 kcal/mol | 57.3 °C
21 | GTCATCGAAAGATTGGAC ((((((....)))..))) | -17.7 kcal/mol | 30.9 °C
22 | GTCGGACGAAAGTCGAC (((.(((....)))))) | -28 kcal/mol | 56.9 °C
23 | GGTAACGCGAAAGCGACC (((..(((....)))))) | -14.1 kcal/mol | 40.9 °C

Row | Sequence | folding enthalpy [1] | Tm [2]
24 | GCGCGCGAAAGCGCACGC ((((((....)))..))) | -11.7 kcal/mol | 67 °C
25 | GTGGTGCCGAAAGGCCAC (((..(((....)))))) | -12.8 kcal/mol | 48 °C
26 | GGAGTGGGAAACCATTCC (((.(((....))).))) | -31 kcal/mol | 46 °C
27 | GTAACGGGAAACCGCTAC (((.(((....))).))) | -24.4 kcal/mol | 39.9 °C
28 | GAGCACCCGAAAGGGCTC (((..(((....)))))) | -26.7 kcal/mol | 48.6 °C
29 | GCTTAGCGAAAGCCCAGC (((..((....))..))) | -11.5 kcal/mol | 33.4 °C
30 | CGCGGGCGGAAACGCGCG (((..(((....)))))) | -14.9 kcal/mol | 65.4 °C
31 | GACGTTGGAAACGATGTC (((.(.(....).).))) | -16.9 kcal/mol | 33.4 °C
32 | GATCGAATGATCGATC ((((((....)))))) | -19.6 kcal/mol | 51.7 °C
33 | GATCATCCCAATGATC ((((((....)))))) | -36.2 kcal/mol | 48.2 °C
34 | GGCAACACGAAAGTGGCC (((..(((....)))))) | -37.4 kcal/mol | 52.6 °C
35 | GCAGTGGGAAACCACCGC ((.((((....)))).)) | -23.4 kcal/mol | 48.8 °C
36 | GAGTACGAAAGTACGCTC ((((((....)))..))) | -16.3 kcal/mol | 53.9 °C
37 | GTGATTTCGAAAGAACAC (((..(((....)))))) | -22.9 kcal/mol | 31.3 °C
38 | GCTCTTCGAAAGAAAGC (((.(((....)))))) | -20.6 kcal/mol | 36.1 °C
39 | GCAGGGCGAAAGCACAGC ((.(.((....)).).)) | -20.6 kcal/mol | 56.8 °C
40 | GGGCTTCCGAAAGGACCC (((..(((....)))))) | -23.4 kcal/mol | 39.9 °C
41 | GATCACCGTGGTGATC ((((((....)))))) | -29.5 kcal/mol | 66.3 °C
42 | GAAGCCGAAAGGCCGTTC ((((((....)))..))) | -6.55 kcal/mol | 26.6 °C
43 | GGTTGCGGAAACACAACC (((((.(....).))))) | -40 kcal/mol | 48.4 °C
44 | GATCGTCGCCACGATC ((((((....)))))) | -42.1 kcal/mol | 53.8 °C
45 | GCGATTTCGAAAGAACGC (((..(((....)))))) | -24.2 kcal/mol | 36.9 °C
46 | CGACGTCGGAAACGATCG (((..(((....)))))) | -11.2 kcal/mol | 37 °C

Row | Sequence | folding enthalpy [1] | Tm [2]
47 | GTCTAGCGAAAGCTCGAC (((.(((....))).))) | -28.2 kcal/mol | 50 °C
48 | GGTTGCGGAAACGCAATC (.(((((....))))).) | -28.9 kcal/mol | 54.9 °C
49 | GCGATCGAAAGATGTCGC ((((((....)))..))) | -22.4 kcal/mol | 43 °C
50 | GGCGTCGGAAACGGTGCC (((..((....))..))) | -30.6 kcal/mol | 51.6 °C
51 | GGCATCGGAAACGATGTC (.(((((....))))).) | -42.1 kcal/mol | 55.9 °C
52 | GTAGTATCGAAAGATTAC (((..(((....)))))) | -12.9 kcal/mol | 26.1 °C
53 | GATCTAAGACTAGATC ((((((....)))))) | -19.9 kcal/mol | 34.3 °C
54 | GTGAGGGGAAACTCTCGC (.(((.(....).))).) | -24.9 kcal/mol | 37.2 °C
55 | GATCTGTACCAGATC ((((((...)))))) | -31.9 kcal/mol | 49.3 °C
56 | GCAGGGCGAAAGCCAGGC ((..(((....)))..)) | -19.3 kcal/mol | 60.1 °C
57 | GCCGCGCGAAAGCTCCGC ((.(.((....)).).)) | -7.61 kcal/mol | 33.2 °C
58 | GCCATGGGAAACCACGGC (((.(((....))).))) | -36.5 kcal/mol | 47.7 °C
59 | GCAAACGAAAGTTGGTGC ((((((....)))..))) | -22.5 kcal/mol | 36.7 °C
60 | GCATAGCGAAAGCCCTGC (((..((....))..))) | -7.04 kcal/mol | 29.5 °C
61 | GCATCGGAAACGATGC ((((((....)))))) | -35.8 kcal/mol | 68.6 °C
62 | GCCTCATCGAAAGATGGC (((..(((....)))))) | -10.1 kcal/mol | 43.8 °C
63 | GTAACGGGAAACCGTTGC (.(((((....))))).) | -21.2 kcal/mol | 52 °C
64 | GTTGCAGAAATGCAAC ((((((....)))))) | -35.3 kcal/mol | 57.5 °C
65 | GATCACCTGCGTGATC ((((((....)))))) | -48.3 kcal/mol | 54.9 °C
66 | GGGTTACGAAAGTATCCC (((.(((....))).))) | -43.4 kcal/mol | 51.4 °C
67 | GCGATGCGAAAGCCCCGC (((..((....))..))) | -20.5 kcal/mol | 43.9 °C
68 | GATCACCTTGGTGATC ((((((....)))))) | -37.2 kcal/mol | 67 °C
69 | GCAATCGAAAGATATTGC ((((((....)))..))) | -18.7 kcal/mol | 35.5 °C

Row | Sequence | folding enthalpy [1] | Tm [2]
70 | GTTAGCGAAAGCTACAAC ((((((....)))..))) | -8.63 kcal/mol | 30.4 °C
71 | GATCTGTAAACAGATC ((((((....)))))) | -39.5 kcal/mol | 50.3 °C
72 | GATCAAAAGATTGATC ((((((....)))))) | -20.6 kcal/mol | 33.3 °C
73 | GGATGACGAAAGTCCTCC (((.(((....))).))) | -31.5 kcal/mol | 47.1 °C
74 | GATCGTGCTCACGATC ((((((....)))))) | -48.2 kcal/mol | 58.9 °C
75 | GATCTCCGCCGAGATC ((((((....)))))) | -49.6 kcal/mol | 50.9 °C
76 | GTCTTTGGAAACAGAGAC ((((.((....)).)))) | -26 kcal/mol | 37.3 °C
77 | GGATTCGCGAAAGCGTCC (((..(((....)))))) | -10.7 kcal/mol | 29.5 °C
78 | GATCCACTCCTGGATC ((((((....)))))) | -38.4 kcal/mol | 50.3 °C
79 | GTCACTGAAAAGTGAC ((((((....)))))) | -33.2 kcal/mol | 63.3 °C
80 | GCGTGTTCACGC ((((....)))) | -29 kcal/mol | 59.5 °C
81 | GGAGGCGAAAGCCTGTCC ((((((....)))..))) | -8.31 kcal/mol | 38 °C
82 | GCGGGCGGAAACGCCCAC (.(((((....))))).) | -8.92 kcal/mol | 57.2 °C
83 | GGAATAGGAAACTATCCC ((.((((....)))).)) | -10.9 kcal/mol | 28 °C
84 | GATCTTGGAAACAAGGTC ((.((((....)))).)) | -33.9 kcal/mol | 44.2 °C
85 | CGCTGCGGAAACGCCGCG (((.(((....))).))) | -29.1 kcal/mol | 56.5 °C
86 | CGGAACCGGAAACGGCCG (((..(((....)))))) | -23.2 kcal/mol | 40.1 °C
87 | GCGGGGTCGAAAGACCGC (((..(((....)))))) | -12.8 kcal/mol | 57.7 °C
88 | GCTAAACCGAAAGGTAGC (((..(((....)))))) | -26.1 kcal/mol | 44.5 °C
89 | GGCAACGGAAACACTGCC ((((..(....)..)))) | -15 kcal/mol | 29.7 °C
90 | GCATAGACGAAAGTCTGC (((..(((....)))))) | -15.5 kcal/mol | 46.3 °C
91 | GCAAGGGGAAACCTTTGC ((((.((....)).)))) | -30.8 kcal/mol | 47.6 °C
92 | GTTGAGCCGAAAGGCAAC (((..(((....)))))) | -10.6 kcal/mol | 38.8 °C
